{
  "source": "ChEMBL document CHEMBL4138048",
  "about": "“Synthesis of substituted 2H-benzo[e]indazole-9-carboxylate as a potent antihyperglycemic agent that may act through IRS-1, Akt and GSK-3β pathways” (Medchemcomm, 2017)",
  "key": {"Mus musculus [1]": {"system": "Mus musculus", "test": "Antihyperglycemic activity in db/db mouse assessed as reduction in insulin level at 30 mg/kg, po qd for 15 days", "assay_type": "functional", "design": "scale not given: the % may be the effect or the level left", "how_it_was_run": "(§1)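 db/db mice given 3, 10 or 30 mg/kg orally once a day for 15 consecutive days, alongside vehicle controls. Serum triglyceride, total cholesterol, HDL-C and insulin measured, along with fasting blood glucose. Expressed as mean % change in 5 animals per group versus control.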"}, "[2]": {"target": "T1, Tyrosine-protein phosphatase non-receptor type 1 (Rattus norvegicus) (UniProt P20417)", "T1 sequence (whole entry)": "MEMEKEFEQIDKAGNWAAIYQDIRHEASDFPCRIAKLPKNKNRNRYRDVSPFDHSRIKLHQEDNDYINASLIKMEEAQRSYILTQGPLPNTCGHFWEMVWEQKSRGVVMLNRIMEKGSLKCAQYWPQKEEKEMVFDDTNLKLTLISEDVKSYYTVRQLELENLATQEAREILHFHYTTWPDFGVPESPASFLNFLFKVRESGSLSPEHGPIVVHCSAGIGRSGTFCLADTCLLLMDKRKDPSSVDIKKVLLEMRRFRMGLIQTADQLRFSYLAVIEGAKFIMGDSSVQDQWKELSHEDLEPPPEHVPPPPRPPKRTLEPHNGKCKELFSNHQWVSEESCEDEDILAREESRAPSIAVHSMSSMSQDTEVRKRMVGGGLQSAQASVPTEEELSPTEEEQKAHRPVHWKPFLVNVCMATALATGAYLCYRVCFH", "test": "Inhibition of PTP1B in rat L6 cells assessed as increase in insulin-stimulated GSK3beta Ser9 phosphorylation at 10 to 25 uM pre-incubated for 16 hrs before insulin stimulation for 10 mins by Western blot method", "assay_type": "cell-based", "how_it_was_run": "(§2)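 L6 myotubes treated for 16 h with the compound at the indicated concentrations, then stimulated with insulin (100 nM) for 10 min. Cells lysed and analysed by western blot. Densitometry of p-IRS-1, p-AKT and p-GSK, each relative to its total form. Compared with control and with insulin-treated control.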"}, "Mus musculus [3]": {"system": "Mus musculus", "test": "Antihyperglycemic activity in db/db mouse assessed as reduction in triglyceride level at 30 mg/kg, po qd for 15 days", "assay_type": "functional", "design": "scale not given: the % may be the effect or the level left", "how_it_was_run": "as §1"}, "Mus musculus [4]": {"system": "Mus musculus", "test": "Antihyperglycemic activity in db/db mouse assessed as improvement on glucose tolerance by measuring blood glucose AUC level at 30 mg/kg, po qd for 10 days by oral glucose tolerance test", "assay_type": "functional", "how_it_was_run": "(§3)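 db/db mice dosed orally once daily for 15 consecutive days at 3, 10 or 30 mg/kg, with vehicle controls and pioglitazone at 10 mg/kg. Oral glucose tolerance tests on day 10 and day 15. Overall improvement in glucose tolerance calculated against vehicle control. Mean % change in 5 animals per group.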"}, "Mus musculus [5]": {"system": "Mus musculus", "test": "Toxicity in db/db mouse assessed as effect on food intake level at 3 to 30 mg/kg, po qd for 15 days by oral glucose tolerance test", "assay_type": "organism-based", "details": "in vivo, 360 h"}, "[6]": {"target": "T1, Tyrosine-protein phosphatase non-receptor type 1 (Rattus norvegicus)", "test": "Inhibition of PTP1B in rat L6 cells assessed as increase in insulin-stimulated Akt Ser473 phosphorylation at 10 to 25 uM pre-incubated for 16 hrs before insulin stimulation for 10 mins by Western blot method", "assay_type": "cell-based", "how_it_was_run": "as §2"}, "[7]": {"target": "T1, Tyrosine-protein phosphatase non-receptor type 1 (Rattus norvegicus)", "test": "Inhibition of PTP1B in rat L6 cells assessed as increase in insulin-stimulated IRS1 tyrosine phosphorylation pre-incubated for 16 hrs before insulin stimulation for 10 mins by Western blot method", "assay_type": "cell-based", "how_it_was_run": "as §2"}, "Mus musculus [8]": {"system": "Mus musculus", "test": "Toxicity in db/db mouse assessed as effect on body weight level at 3 to 30 mg/kg, po qd for 15 days by oral glucose tolerance test", "assay_type": "organism-based", "details": "in vivo, 360 h"}, "Mus musculus [9]": {"system": "Mus musculus", "test": "Antihyperglycemic activity in db/db mouse assessed as reduction in serum insulin level at 3 to 30 mg/kg, po qd for 15 days", "assay_type": "functional, organism-based", "how_it_was_run": "as §1"}, "Rattus norvegicus": {"system": "Rattus norvegicus", "test": "Antihyperglycemic activity in albino Wistar rat assessed as inhibition of postprandial hyperglycemia at 100 mg/kg, po dosed 30 mins before sucrose load and measured 30 to 120 mins post sucrose injection by glucometry", "assay_type": "functional", "how_it_was_run": "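Normal albino rats given an oral sucrose load, with a single oral dose of 100 mg/kg b.wt. Blood glucose profile followed after the load, and glucose AUC taken over 0–2 h. Percent inhibition of the postprandial rise in blood glucose calculated against control. Mean % change in 5 animals per group.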"}, "Mus musculus [10]": {"system": "Mus musculus", "test": "Antihyperglycemic activity in db/db mouse assessed as reduction in cholesterol level at 3 mg/kg, po qd for 15 days", "assay_type": "functional", "design": "scale not given: the % may be the effect or the level left", "how_it_was_run": "as §1"}, "Mus musculus [11]": {"system": "Mus musculus", "test": "Antihyperglycemic activity in db/db mouse assessed as reduction in blood glucose level at 30 mg/kg, po qd and measured on day 7 by oral glucose tolerance test", "assay_type": "functional, organism-based", "how_it_was_run": "(§4)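 Type 2 diabetic db/db mice dosed orally once a day for 15 days at 3, 10 or 30 mg/kg, with pioglitazone at 10 mg/kg as standard. Blood glucose measured daily and profile compared with vehicle-treated animals. Mean % change in 5 animals per group.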"}, "L6": {"system": "L6", "test": "Stimulation of [3H]2-deoxyglucose uptake in rat L6 cells at 2.5 uM incubated for 16 hrs by scintillation counting method", "assay_type": "functional, cell-based", "how_it_was_run": "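L6 myotubes incubated with the compound […]; insulin at 100 nM for 20 min served as the positive control. Uptake of ³H-2-deoxyglucose measured and expressed as fold stimulation relative to the control condition.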"}, "Mus musculus [12]": {"system": "Mus musculus", "test": "Antihyperglycemic activity in db/db mouse assessed as improvement on glucose tolerance by measuring blood glucose AUC level at 3 to 30 mg/kg, po qd for 15 days by oral glucose tolerance test", "assay_type": "functional, organism-based", "how_it_was_run": "as §3"}, "HepG2": {"system": "HepG2", "test": "Stimulation of [3H]2-deoxyglucose uptake in human HepG2 cells at 10 uM incubated for 16 hrs by scintillation counting method", "assay_type": "functional, cell-based"}, "Mus musculus [13]": {"system": "Mus musculus", "test": "Antihyperglycemic activity in db/db mouse assessed as reduction in cholesterol level at 10 mg/kg, po qd for 15 days", "assay_type": "functional", "design": "scale not given: the % may be the effect or the level left", "how_it_was_run": "as §1"}, "Mus musculus [14]": {"system": "Mus musculus", "test": "Antihyperglycemic activity in db/db mouse assessed as improvement on glucose tolerance by measuring blood glucose AUC level at 3 to 30 mg/kg, po qd for 10 days by oral glucose tolerance test", "assay_type": "functional, organism-based", "how_it_was_run": "as §3"}, "Mus musculus [15]": {"system": "Mus musculus", "test": "Antihyperglycemic activity in db/db mouse assessed as reduction in blood glucose level at 3 to 30 mg/kg, po qd for 15 days by oral glucose tolerance test", "assay_type": "functional, organism-based", "how_it_was_run": "as §4"}, "Mus musculus [16]": {"system": "Mus musculus", "test": "Antihyperglycemic activity in db/db mouse assessed as reduction in triglyceride level at 10 mg/kg, po qd for 15 days", "assay_type": "functional", "design": "scale not given: the % may be the effect or the level left", "how_it_was_run": "as §1"}, "Mus musculus [17]": {"system": "Mus musculus", "test": "Antihyperglycemic activity in db/db mouse assessed as increase in HDL-C level at 30 mg/kg, po qd for 15 days", "assay_type": "functional", "how_it_was_run": "as §1"}, "Mus musculus [18]": {"system": "Mus musculus", "test": "Antihyperglycemic activity in db/db mouse assessed as improvement on glucose tolerance by measuring blood glucose AUC level at 10 mg/kg, po qd for 15 days by oral glucose tolerance test", "assay_type": "functional", "how_it_was_run": "as §3"}, "Mus musculus [19]": {"system": "Mus musculus", "test": "Antihyperglycemic activity in db/db mouse assessed as reduction in insulin level at 3 mg/kg, po qd for 15 days", "assay_type": "functional", "design": "scale not given: the % may be the effect or the level left", "how_it_was_run": "as §1"}},
  "note": "Activity calls are given as the source filed them. The rule behind the calls is not given here.",
  "data": [
    {"smiles": "COC(=O)c1c(SC)cc(-c2ccc(C)cc2)c2c1-c1cn(-c3ccccc3)nc1CC2", "values": [
      {"measurement": "Activity", "setting": "Mus musculus [1]", "result": 30.5, "unit": "%"},
      {"measurement": "inhibition", "setting": "[2]", "result": "Active"},
      {"measurement": "Activity", "setting": "Mus musculus [3]", "result": 18.2, "unit": "%"},
      {"measurement": "Activity", "setting": "Mus musculus [4]", "result": 25.7, "unit": "%"},
      {"measurement": "Activity", "setting": "Mus musculus [5]", "result": "Non-Toxic"},
      {"measurement": "inhibition", "setting": "[6]", "result": "Active"},
      {"measurement": "inhibition", "setting": "[7]", "result": "Dose-dependent effect"},
      {"measurement": "Activity", "setting": "Mus musculus [8]", "result": "Non-Toxic"},
      {"measurement": "Activity", "setting": "Mus musculus [9]", "result": "Dose-dependent effect"},
      {"measurement": "inhibition in vivo at 100 mg/kg", "setting": "Rattus norvegicus", "result": 35.8, "unit": "%"},
      {"measurement": "Activity", "setting": "Mus musculus [10]", "result": 11.5, "unit": "%"},
      {"measurement": "Activity", "setting": "Mus musculus [11]", "result": "Active"},
      {"measurement": "Activity", "setting": "L6", "result": "Active"},
      {"measurement": "Activity", "setting": "Mus musculus [12]", "result": "Dose-dependent effect"},
      {"measurement": "Activity", "setting": "HepG2", "result": "Active"},
      {"measurement": "Activity", "setting": "Mus musculus [13]", "result": 15.3, "unit": "%"},
      {"measurement": "Activity", "setting": "Mus musculus [14]", "result": "Dose-dependent effect"},
      {"measurement": "Activity", "setting": "Mus musculus [15]", "result": "Dose-dependent effect"},
      {"measurement": "Activity", "setting": "Mus musculus [16]", "result": 13.2, "unit": "%"},
      {"measurement": "Activity", "setting": "Mus musculus [17]", "result": 20.5, "unit": "%"},
      {"measurement": "Activity", "setting": "Mus musculus [18]", "result": 20.1, "unit": "%"},
      {"measurement": "Activity", "setting": "Mus musculus [19]", "result": 6.57, "unit": "%"}
    ]}
  ]
}
